High-throughput results (PubChem BioAssay)
MT stabilize HCS – microtubule stabilizers in HeLa cells, primary screen, imaging, high-content imaging | HeLa tubulin immunostaining HCS, 24 h; share of cells brighter than vehicle mean+2SD | % tubulin-high responders, % at 10 µM | actives 0.83% (n = 200,000) | AID 2205, 2009;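 active = plate Z-score above 3 for both tubulin-high and condensed-nucleus cell shares, with cell loss under 80%, at 10 µM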;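 note: anti alpha tubulin signal scored within the nucleus-defined area of each cell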
KLF5 inhibitor – KLF5 expression inhibitors, primary screen, DLD-1 cells, luminescence. DLD-1 KLF5 promoter-luciferase reporter. inhibition, % at 5 µM. actives 0.23% (n = 290,000). AID 1700, 2009;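 active = inhibition above a per-plate limit of that plate's mean compound inhibition plus 3 SD, cut at about 60% in these data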;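 note: 0% = DMSO wells and 100% = LY294002 at 200 µM; higher means less KLF5 promoter-driven luciferase light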
BaF3 parental – parental Ba/F3 cell viability inhibition, counter-screen for JAK2V617F inhibitor project, murine pro-B, CellTiter-Glo luminescence; CellTiter-Glo ATP luminescence; inhibition, % at 5.6 µM; actives 1.1% (n = 220,000); AID 1486, 2009;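 active = inhibition above a per-campaign cutoff, the mean inhibition of all tested compounds plus 3 SD, cut at about 27% in these data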;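 note: 0% = DMSO wells and 100% = JAK Inhibitor I control wells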
IEC-6 cytotox – cytotoxicity in IEC-6 intestinal epithelial cells, primary screen, cytotoxicity control for KLF5 inhibitor project, cell-based, luminescence; IEC-6 cytotoxicity, luminescence viability; inhibition, % at 5 µM; actives 0.78% (n = 290,000); AID 1825, 2009; in the data active = inhibition above about 22%;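 note: 0% = plate median of test compound wells and 100% = cytotoxic reference compound wells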
Ba/F3 V617F tox – reduced viability of JAK2V617F-dependent Ba/F3 cells, primary screen, JAK2V617F inhibitor project, cell-based, Ba/F3 EpoR-JAK2V617F, luminescence | ATP luminescence | inhibition, % at 5.6 µM | actives 1.1% (n = 220,000) | AID 1446, 2008;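 active = inhibition above the campaign mean plus 3 SD over all tested compounds, cut at about 24% in these data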;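 note: cytokine-independent growth of Ba/F3 cells driven by EpoR plus mutant JAK2; 0% = DMSO-treated cells and 100% = JAK inhibitor I control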
bCat nuc transl – modulators of beta-catenin nuclear translocation, primary screen, imaging, HeLa cells, immunofluorescence, high-content | nuclear translocation activity, % at 5 µM | actives 0.3% (n = 190,000) | AID 1665, 2009;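 active = nuclear translocation activity above 50% at 5 µM, with a well cell count of 50 or more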;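 note: per-cell ratio of nuclear to cytoplasmic median beta-catenin stain intensity; plate controls were DMSO negative control for no effect and GSK-3 inhibitor IX positive control for full effect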
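assay system = human HeLa cells, endogenous beta-catenin | times = compound treatment 24 h, 37°C, 5% CO2 | detection = Anti-beta-catenin immunofluorescence on PFA-fixed, Triton-permeabilized cells, DAPI nuclei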
* hit, by the source's call; x = no result shown. Rows were chosen to be rich in hits. Some 2.1% of all compounds tested hit in one or more screens of this group.

SMILES	MT stabilize HCS	KLF5 inhibitor	BaF3 parental	IEC-6 cytotox	Ba/F3 V617F tox	bCat nuc transl
COc1cc(/C=C2/SC(=S)N(CC(=O)NC(C)(C)C)C2=O)cc(OC)c1OC	4	-22	5	-1	2	-4
CNC(=O)CC1C(=O)N(c2ccc(OC)cc2)C(=S)N1NC(=O)c1cccc(F)c1 (centres undefined)	x	-3	-4	-2	2	7
CCOC(=O)Cn1nc(C)c([N+](=O)[O-])c1C	3	-46	8	-6	-2	0
CN1/C(=C\C(=O)Nc2ccc(Br)cc2)C(C)(C)c2ccccc21	2	-12	3	-11	-1	-2
CCn1c2ccccc2c2cc(/C=N/NC(=O)c3cccc(C)c3)ccc21	30*	1	2	6	7	1
CCNC(=S)N/N=C(\C)c1ccc(N2CCOCC2)cc1	3	-14	8	5	2	-2
CS(=O)(=O)c1[nH]nc(-c2ccccc2Cl)c1C#N	x	1	-4	-6	0	0
CCN(CC1CCCO1)C(=O)CCc1nnc(Cc2ccc3c(c2)OCO3)o1 (centres undefined)	1	-18	82*	2	6	0
COc1ccc(C(=O)Nc2nnc(Cc3cccs3)s2)cc1OC	4	14	41*	4	39*	0
Cc1ccc(/C=C/C(=O)N2CCc3ccccc32)o1	10*	-141	2	-5	2	x
Nc1ccn(Cc2cccc(F)c2)n1	3	-28	1	3	0	2
O=C(Nc1cccc(C(F)(F)F)c1)c1ccccc1NC(=O)C1CCCCC1	1	-34	2	-2	-3	-4
COc1ccc(-n2nnnc2SCC(=O)NCCc2ccccc2)cc1OC	2	-18	6	-4	-1	0
CCOc1ccccc1-n1nnnc1SCC(=O)Nc1cc(C)on1	3	2	39*	4	-5	0
CCC(C)Oc1ccccc1C1CC(=O)NC2=C1C(=O)CCC2 (centres undefined)	60*	-1	6	7	1	10
CCCN(Cc1ccccc1)C(=S)Nc1cccc(C(F)(F)F)c1	3	-11	33*	-1	34*	1
O=S(=O)(c1ccc(Br)s1)N1CCNCC1	x	-13	-5	-2	-4	1
CC(NS(=O)(=O)c1cccc(S(=O)(=O)c2ccccc2)c1)C(=O)O (centres undefined)	2	-11	31*	-4	-1	0
Cc1ccc(O)c(NC(=O)C2CCCN2C(=O)OCc2ccccc2)c1 (centres undefined)	x	-6	x	0	x	x
O=C(c1ccccc1)c1ccc(Cn2cc(CCCO)nn2)cc1	x	-13	x	7	x	x
Cn1/c(=N/N=C/c2ccc([N+](=O)[O-])cc2)sc2ccccc21	7	-59	-1	-4	-4	x
CC(C)c1ccc(/C=C(\c2nc3ccccc3[nH]2)S(=O)(=O)c2ccccc2)cc1	27*	-4	9	5	-3	27
CCc1nnc(NC(=O)CCN(c2cc(C)cc(C)c2)S(=O)(=O)c2ccc(Cl)cc2)s1	19*	-19	7	1	1	0
CC1(C)CC(=O)C=C(N2CCNCC2)C1	2	-2	3	5	0	-5
CCOc1ccc(NS(=O)(=O)c2ccc(C(=O)N3CCN(c4ncccn4)CC3)cc2)cc1	2	-16	31*	0	21	-2
SMILES	MT stabilize HCS	KLF5 inhibitor	BaF3 parental	IEC-6 cytotox	Ba/F3 V617F tox	bCat nuc transl
CCOc1ccc(-n2c(C)cc(/C=N/N(C)C)c2C)cc1	7	-5	37*	2	10	1
C[C@H]1O[C@H](O[C@H]2[C@H](O)[C@@H](O)[C@@H](O[C@H]3[C@H](O)[C@@H](O)C(O)O[C@@H]3CO)O[C@@H]2CO)[C@H](O)[C@@H](O)[C@@H]1N[C@H]1C=C(CO)[C@@H](O)[C@H](O)[C@H]1O (some centres undefined)	x	10	-7	34*	24*	1
CCCCCCC(=O)Nc1ccc(C(=O)N2CCCC2)cc1	1	0	4	-1	-3	4
CC(OC(=O)CCCCCN=C1NS(=O)(=O)c2ccccc21)C(=O)Nc1cc(Cl)cc(Cl)c1 (centres undefined)	2	-31	11	-1	3	0
O=C(O)c1ccc(NC(=S)NC(=O)c2cncc(Br)c2)cc1	x	14	x	-1	x	x
Cn1ccnc1C(=O)c1cc(SCC(=O)NCc2ccccc2)nc2ccccc12	16*	-3	2	4	-2	-2
CCOc1ccc(S(=O)(=O)N(CC(=O)N/N=C/c2ccc(-c3ccc([N+](=O)[O-])cc3)o2)c2ccccc2)cc1	26*	-19	-1	-8	-1	60*
S=c1[nH]nc(-c2ccccn2)n1/N=C/c1cccc2ccccc12	2	-31	7	3	-1	-3
Nc1nc(N)c2cc(Sc3ccc4ccccc4c3)ccc2n1	x	26	101*	81*	96*	-2
NNC(=O)C1CCCN1S(=O)(=O)c1ccc(Cl)cc1 (centres undefined)	x	-19	58*	-6	-3	1
CCOCCCNC(=O)c1cc(Cl)c(NC(=O)C2=C(C)OCCS2)cc1OC	x	4	x	4	x	x
Cc1oc2cc(OCc3cnn(-c4ccccc4)c3)ccc2c(=O)c1Oc1ccccc1F	4	4	4	-5	-5	-1
S=C(/N=c1/sccn1Cc1ccccc1)NC1CC1	x	-6	x	-5	x	x
COc1ccccc1-n1cnc2cc(NC(=O)c3ccco3)ccc21	52*	-40	14	14	12	62*
COc1cccc(CNC(=O)Cn2ncc3c(=O)oc4ccccc4c32)c1	x	-15	62*	-4	61*	1
COc1ccc(CNc2ncc(-c3cccc([N+](=O)[O-])c3)n2C)c(OC)c1OC	x	-49	x	3	x	x
COc1ccc(C2=NCN(c3ccc(C)cc3)C(=S)N2)cc1	2	-121	5	6	-1	x
OC[C@H]1O[C@@H](n2cnc3c(NC4CCCC4)ncnc32)[C@H](O)[C@@H]1O	2	-5	5	-2	-3	x
CC(C)CCNC(=O)c1cc(-c2ccncc2)nc2ccc(S(=O)(=O)N3CCOCC3)cc12	17*	-9	0	-7	-1	-4
COc1cccc(-c2cc(C(=O)Nc3cccnc3)no2)c1	9	-95	6	3	-4	111*
N=c1c2c(n(Cc3ccc(F)cc3)c3c1CCC3)CCC2	3	-11	65*	1	49*	2
CCN(CC)CCOC(=O)c1ccc(NC(=O)c2ccc(Cl)c(S(=O)(=O)N3CCCCCC3)c2)cc1	25*	19	9	-3	0	5
Cc1ccc(C2(O)CN(c3ccccc3)C3=[N+]2CCS3)cc1 (centres undefined)	4	-16	23	2	6	0
COc1ccc(Cn2c(C3CC3)nc3ccc(NC(=O)c4ccco4)cc3c2=O)cc1	13*	-88	6	-5	-1	-1
